Assay results: ChEMBL document CHEMBL1151952, “Biologically active cannabinoids from high-potency Cannabis sativa” (J Nat Prod, 2009); call rule not given here

Columns and labels:
[1] = tested on: Vero; test: Cytotoxicity against african green monkey Vero cells up to 10 ug/mL by neutral red method; format: cell-based; conditions: chlorocebus sabaeus
[2] = tested on: Escherichia coli; test: Antibacterial activity against Escherichia coli ATCC 35218 after 18 to 24 hrs by alamar blue assay; format: functional, organism-based
[3] = tested on: Candida albicans; test: Antifungal activity against Candida albicans ATCC 90028 after 18 to 24 hrs by alamar blue assay; format: functional, organism-based
[4] = tested on: Mycobacterium intracellulare; test: Antibacterial activity against Mycobacterium intracellular ATCC 23068 after 68 to 72 hrs by alamar blue assay; format: functional, organism-based
[5] = tested on: Leishmania donovani; test: Antileishmanial activity against Leishmania donovani; format: functional, organism-based
Summary of the method: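 Leishmania donovani assay; IC50 and IC90 are the test concentrations that kill 50% and 90% of cells, relative to solvent controls.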

[6] = tested on: Staphylococcus aureus; test: Antibacterial activity against Staphylococcus aureus ATCC 29213 by alamar blue assay; format: functional, organism-based
[7] = tested on: Plasmodium falciparum; test: Antiplasmodial activity against Plasmodium falciparum W2; format: functional, organism-based
[8] = tested on: Plasmodium falciparum; test: Antiplasmodial activity against Plasmodium falciparum D6; format: functional, organism-based
[9] = tested on: Staphylococcus aureus; test: Antibacterial activity against methicillin-resistant Staphylococcus aureus ATCC 33591 after 18 to 24 hrs by alamar blue assay; format: functional, organism-based
[10] = tested on: Pichia kudriavzevii; test: Antifungal activity against Candida krusei ATCC 6258 by alamar blue assay; format: functional, organism-based
[11] = Candida albicans, ATCC 90028, read-out: IC50
[12] = Mycobacterium intracellulare, ATCC 23068, read-out: IC50
[13] = Plasmodium falciparum, W2, read-out: IC50
[14] = Plasmodium falciparum, D6, read-out: IC50
[15] = Staphylococcus aureus, ATCC 29213, read-out: IC50

Structure (SMILES)	Activity [1]	IC50 [2]	IC50 [5]	IC90 [5]	IC50 [3]	IC50 [4]	IC50 [9]	IC50 [6, 15]	IC50 [10]	other results
CCCCCc1cc(O)c2c(c1)OC(C)(C)c1cc(O)c(C)cc1-2	Non-toxic	Not Active								IC50 [3, 11]: 4.6 µM; IC50 [4, 12]: 30.6 µM
CCCCCc1cc(O)c(C/C=C(\C)CCC=C(C)C)c(OC(C)=O)c1O	Non-toxic	Not Active	10.7 µM	18.7 µM	Not Active	Not Active	53.4 µM			IC50 [6]: Not Active; IC50 [7, 13]: 6.7 µM; IC50 [8, 14]: 7.2 µM
CCCCCc1c(C/C=C(\C)CCC=C(C)C)c(O)cc(O)c1OC(C)=O	Non-toxic	Not Active	42.7 µM	85.4 µM	Not Active	Not Active	6.7 µM	12.2 µM	53.4 µM	IC50 [7]: Not Active; IC50 [8]: Not Active
CCCCCc1cc(O)c2c(c1OC(C)=O)OC(C)(CCC=C(C)C)C=C2 (racemic)	Non-toxic		40.3 µM	91.3 µM						IC50 [7, 13]: 4 µM; IC50 [8, 14]: 7.2 µM
C=C(C)C(O)CCC1(C)C=Cc2c(O)cc(CCCCC)cc2O1 (racemic)	Non-toxic	Not Active		96.8 µM		Not Active	24.4 µM	29.6 µM	60.5 µM	IC50 [7]: Not Active; IC50 [8]: Not Active; IC50 [3, 11]: 60.5 µM
CCCCCc1cc2c(c(O)c1C(=O)O)-c1cc(C)c(O)cc1C(C)(C)O2 [8-HYDROXYCANNABINOLIC ACID A]	Non-toxic				Not Active	Not Active		3.5 µM	54 µM	IC50 ([2]; Escherichia coli, ATCC 35218, read-out: IC50): 54 µM
C[C@@H]1[C@H](O)[C@@H](C)/C=C/C=C/C=C/C=C/C=C/C=C/C=C/[C@H](O[C@@H]2O[C@H](C)[C@@H](O)[C@H](N)[C@@H]2O)C[C@@H]2O[C@](O)(C[C@@H](O)C[C@@H](O)[C@H](O)CC[C@@H](O)C[C@@H](O)CC(=O)O[C@H]1C)C[C@H](O)[C@H]2C(=O)O [AMPHOTERICIN B]									0.7 µM	
O=C(O)c1cn(C2CC2)c2cc(N3CCNCC3)c(F)cc2c1=O [CIPROFLOXACIN]										IC50 [4, 12]: 1.5 µM
N=C(N)c1ccc(OCCCCCOc2ccc(C(=N)N)cc2)cc1 [PENTAMIDINE]			3.8 µM	19.1 µM						
